The source made the active and inactive calls. The rule behind the calls is not given here.
Experiments:
[1] = target: T1, Farnesyl pyrophosphate synthase (Homo sapiens, UniProt P14324); assay: Inhibition of FDPS (unknown origin) using [14C] IPP and GPP as substrate preincubated for 10 mins followed by substrate addition and measured after 30 min by scintillation counting method
T1 sequence (P14324 whole entry): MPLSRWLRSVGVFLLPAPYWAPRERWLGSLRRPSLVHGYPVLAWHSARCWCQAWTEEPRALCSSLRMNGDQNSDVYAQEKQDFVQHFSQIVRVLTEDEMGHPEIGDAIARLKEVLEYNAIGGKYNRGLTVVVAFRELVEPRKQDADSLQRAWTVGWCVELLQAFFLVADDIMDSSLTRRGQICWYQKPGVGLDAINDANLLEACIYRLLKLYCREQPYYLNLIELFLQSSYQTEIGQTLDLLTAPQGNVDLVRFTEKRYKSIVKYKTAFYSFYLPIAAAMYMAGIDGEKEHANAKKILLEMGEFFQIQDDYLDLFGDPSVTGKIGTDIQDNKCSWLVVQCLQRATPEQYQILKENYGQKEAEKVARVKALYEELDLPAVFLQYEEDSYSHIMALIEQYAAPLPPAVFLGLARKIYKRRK
In short: (§1)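 Recombinant enzyme donated by outside labs, assayed by a previously described method; each concentration run in duplicate over multiple concentrations, three independent experiments.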

[2] = target: T2, Geranylgeranyl pyrophosphate synthase (Homo sapiens) (UniProt O95749); assay: Inhibition of GGPPs in human RPMI8226 cells assessed as disruption of Rap1a geranylgeranylation measured after 48 hrs by immunoblot analysis; type: cell-based
T2 sequence (whole entry): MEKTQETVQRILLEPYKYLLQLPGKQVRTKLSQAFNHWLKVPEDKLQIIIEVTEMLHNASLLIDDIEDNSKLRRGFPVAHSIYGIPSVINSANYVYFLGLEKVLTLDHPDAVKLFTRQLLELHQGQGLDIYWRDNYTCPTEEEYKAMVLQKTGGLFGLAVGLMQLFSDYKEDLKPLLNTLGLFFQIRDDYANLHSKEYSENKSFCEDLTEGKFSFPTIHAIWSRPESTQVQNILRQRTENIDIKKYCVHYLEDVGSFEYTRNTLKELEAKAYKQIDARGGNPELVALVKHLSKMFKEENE
In short: (§2)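 Whole-cell lysates made in RIPA buffer (0.15 M NaCl, 1% deoxycholate, 0.1% SDS, 1% Triton X-100, 0.05 M Tris HCl) with protease/phosphatase inhibitors; protein by BCA; equal protein run on SDS-PAGE, PVDF transfer, primary antibodies, HRP secondaries, ECL detection of Rap1a with β-tubulin as loading reference.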

[3] = target: T2, Geranylgeranyl pyrophosphate synthase (Homo sapiens); assay: Inhibition of GGPPs in human RPMI8226 cells assessed as disruption of Rab geranylgeranylation by ELISA; type: cell-based
Homo sapiens = species on record: Homo sapiens; assay: Selectivity ratio of IC50 for FDPS (unknown origin) to IC50 for GGDPS (unknown origin)
[4] = target: T3, Geranylgeranyl pyrophosphate synthase (Homo sapiens, UniProt O95749); assay: Inhibition of GGDPS (unknown origin) using [14C] IPP and FPP as substrate preincubated for 10 mins followed by substrate addition and measured after 30 min by scintillation counting method; in short: as §1
T3 sequence (O95749 whole entry): T2 sequence (whole entry)

[5] = target: T2, Geranylgeranyl pyrophosphate synthase (Homo sapiens); assay: Inhibition of GGPPs in human RPMI8226 cells assessed as disruption of Rap1a geranylgeranylation at 1 to 10 uM after 48 hrs by immunoblot analysis; type: cell-based; in short: as §2
[6] = target: T2, Geranylgeranyl pyrophosphate synthase (Homo sapiens); assay: Inhibition of GGPPs in human MM1S cells assessed as disruption of Rap1a geranylgeranylation at 1 to 10 uM after 48 hrs by immunoblot analysis; type: cell-based; in short: as §2

Structure (SMILES)	IC50 [1]	inhibition [2]	MEC [3]	inhibition [3]	Ratio IC50 (Homo sapiens)	IC50 [4]	inhibition [5]	inhibition [6]
C/C(=C/CCn1cc(CC(C)(P(=O)(O)O)P(=O)(O)O)nn1)CC/C=C(\C)CO	81.4 µM	Dose-dependent effect	0.25 µM	Dose-dependent effect	121	0.67 µM		
CC(=CCn1cc(CC(P(=O)(O)O)P(=O)(O)O)nn1)CC/C=C(\C)CO	91.2 µM	Dose-dependent effect	10 µM	Dose-dependent effect	8	11.6 µM	Active	Active

Reference: ChEMBL document CHEMBL4304801, “ω-Hydroxy isoprenoid bisphosphonates as linkable GGDPS inhibitors” (Bioorg Med Chem Lett, 2019)
